The values that follow come from ChEMBL document CHEMBL1135733, “6-Sulfonylchromenes as highly potent K(ATP)-channel openers” (J Med Chem, 2002).

The species entered for test [1] is Rattus norvegicus. The experiment in a line: Dilator activity expressed as potency for relaxation of Tracheal strips percontracted with 0.6 uM carbachol. It is filed as functional. An outline of the steps:
(§1)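 Rat tracheal strips at 10 mN resting force in supplemented Krebs solution, 32.5 °C, equilibrated 2 h with two test contractures; concentration-effect curves, effects as % of basal force (100% relaxation) vs maximum force (0%). pEC50 by linear extrapolation at half-maximal effect; Emax as % of basal tension; mean ± SEM, n = 4–6; paired time controls.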

The species named for test [2] is Rattus norvegicus. Description: Maximum level of relaxation of aortic rings measured as percentage of basal tension. Format: functional. As to conditions: Aorta. An outline of the steps:
(§2)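 Isolated rat aortic rings at 5 mN resting force in supplemented Krebs solution, 32.5 °C, equilibrated 2 h with two test contractures; cumulative concentration-effect curves, effects as % of basal force (100% relaxation) vs maximum force (0%). pEC50 by linear extrapolation at half-maximal effect; Emax as % of basal tension; mean ± SEM, n = 4–6; paired time controls.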

The species entered for test [3] is Rattus norvegicus. Description: Dilator activity expressed as potency for relaxation of Aortic rings precontracted with 25 mM K. It is filed as functional. In short, it runs like this: as §2
The species named for test [4] is Rattus norvegicus. Description: Maximum level of relaxation of tracheal strips measured as percentage of basal tension. Format: functional. As to conditions: Trachea. An outline of the steps: as §1
Test [5] is filed under the species Rattus norvegicus. The experiment in a line: Difference between the pEC50 values in rat aorta and trachea as an indicator of selectivity. It is filed as functional.
Test [6] has as its target ATP-binding cassette sub-family C member 9 (Rattus norvegicus) (UniProt Q63563). Description: Binding affinity to the sulfonylurea receptor 2A (SUR2A) in purified membranes of rat-heart myocytes. Format: cell membranes.
For test [7] the target is unchanged. The experiment in a line: Binding affinity towards Sulfonylurea receptor 2B (SUR2B) in cultured rat aortic smooth muscle cells (SMC).

The structures appear in SMILES notation.

Sequence of ATP-binding cassette sub-family C member 9 (Rattus norvegicus) (Q63563 whole entry): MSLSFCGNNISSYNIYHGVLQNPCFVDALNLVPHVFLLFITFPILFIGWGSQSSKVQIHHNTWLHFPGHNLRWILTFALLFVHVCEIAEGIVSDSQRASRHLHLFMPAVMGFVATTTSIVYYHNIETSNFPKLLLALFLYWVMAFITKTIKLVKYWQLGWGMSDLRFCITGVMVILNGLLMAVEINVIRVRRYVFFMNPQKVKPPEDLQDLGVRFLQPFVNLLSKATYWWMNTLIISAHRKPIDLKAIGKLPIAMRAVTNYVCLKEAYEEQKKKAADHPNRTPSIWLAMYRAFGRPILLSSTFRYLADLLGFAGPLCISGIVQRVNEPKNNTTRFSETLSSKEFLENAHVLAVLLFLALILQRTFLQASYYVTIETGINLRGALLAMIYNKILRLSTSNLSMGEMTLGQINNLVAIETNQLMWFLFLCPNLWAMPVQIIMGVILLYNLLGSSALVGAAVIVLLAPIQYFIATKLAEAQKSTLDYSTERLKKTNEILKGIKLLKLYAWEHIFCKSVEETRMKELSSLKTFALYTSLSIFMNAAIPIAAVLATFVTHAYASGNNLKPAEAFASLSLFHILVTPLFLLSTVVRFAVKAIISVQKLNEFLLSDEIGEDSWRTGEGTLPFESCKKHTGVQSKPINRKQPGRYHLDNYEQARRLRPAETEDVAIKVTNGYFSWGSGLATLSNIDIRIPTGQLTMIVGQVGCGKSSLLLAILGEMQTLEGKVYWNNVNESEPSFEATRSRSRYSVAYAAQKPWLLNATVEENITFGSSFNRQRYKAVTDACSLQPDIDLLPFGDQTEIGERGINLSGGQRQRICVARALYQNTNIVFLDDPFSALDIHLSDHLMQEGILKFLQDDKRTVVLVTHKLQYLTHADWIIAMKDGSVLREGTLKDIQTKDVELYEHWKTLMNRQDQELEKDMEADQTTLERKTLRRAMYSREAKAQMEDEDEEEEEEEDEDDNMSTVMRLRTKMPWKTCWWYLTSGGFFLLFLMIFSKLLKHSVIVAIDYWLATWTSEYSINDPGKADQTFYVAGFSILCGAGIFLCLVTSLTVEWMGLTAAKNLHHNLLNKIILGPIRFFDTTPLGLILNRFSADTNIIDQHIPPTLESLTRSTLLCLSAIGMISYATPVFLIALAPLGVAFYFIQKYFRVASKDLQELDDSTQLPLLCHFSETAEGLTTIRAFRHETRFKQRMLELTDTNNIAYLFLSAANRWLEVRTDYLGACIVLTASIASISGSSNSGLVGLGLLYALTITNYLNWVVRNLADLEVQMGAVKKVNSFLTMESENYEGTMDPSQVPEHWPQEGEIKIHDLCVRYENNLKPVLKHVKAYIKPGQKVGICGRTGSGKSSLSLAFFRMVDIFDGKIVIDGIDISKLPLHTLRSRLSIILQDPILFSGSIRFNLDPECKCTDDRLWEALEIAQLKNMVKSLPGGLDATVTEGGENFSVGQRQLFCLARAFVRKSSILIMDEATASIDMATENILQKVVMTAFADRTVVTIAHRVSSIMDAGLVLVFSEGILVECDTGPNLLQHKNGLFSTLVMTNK

For the molecule `CC1(C)C=C(n2ccccc2=O)c2cc(S(=O)(=O)NC(=O)Nc3ccccc3)ccc2O1`, the figures for the half-maximal effective concentration (EC50) in test [1] and in test [3] were 10000 nM and 1410 nM, respectively. For the same molecule, the figures for the Emax in test [2] and in test [4] were 90.8% and 99.5%, respectively. In test [5], the “Delta pEC50” value is 0.85. The same molecule returned a pKD in test [6] of 5.5.
Consider `CC1(C)C=C(n2ccccc2=O)c2cc(S(=O)(=O)NC3CCCC3)ccc2O1`, for which the figures for the pKD in test [7] and in test [6] were 6.27 and 5.85, respectively.
With `CC(C)NS(=O)(=O)c1ccc2c(c1)C(n1ccccc1=O)=CC(C)(C)O2`, the values for the 50% effective concentration (EC50) in test [1] and in test [3] were 1950 nM and 676 nM, respectively. The Emax in test [2] came to 76.9%; in test [4], 94.8%. Also, the negative-log KD (pKD) came out at 5.08 in test [7] and 5.18 in test [6]. In test [5], the “Delta pEC50” value was 0.46.
Regarding `CC1(C)C=C(n2ccccc2=O)c2cc(S(=O)(=O)Nc3ccc([N+](=O)[O-])cc3)ccc2O1`, the EC50 was 10200 nM in test [1] and 2090 nM in test [3]. The Emax in test [2] worked out at 82.2%; in test [4], 75.6%. In addition, the negative-log KD (pKD) in test [7] was 5.8; in test [6], 5.35. Also, in test [5], the “Delta pEC50” value is recorded as 0.69.
For the molecule `CC1(C)C=C(n2ccccc2=O)c2cc(S(=O)(=O)Oc3ccccc3)ccc2O1`, the EC50 was 13.2 nM in test [1] and 2.51 nM in test [3]. In addition, the Emax in test [2] was determined as 67.9%; in test [4] it was 86.7%. Also, the pKD in test [7] turned out to be 8.55; in test [6], 7.78. Besides, the “Delta pEC50” value in test [5] came to 0.72.
Regarding `CC1(C)C=C(n2ccccc2=O)c2cc(S(N)(=O)=O)ccc2O1`, the EC50 in test [1] was 224 nM; in test [3] it was 69.2 nM. In addition, the Emax in test [2] worked out at 77.5%; in test [4] it was 92.1%. Besides, the pKD in test [7] came out at 6.94; in test [6] it was 6.5. Also, the “Delta pEC50” value in test [5] was found to be 0.51.
`CNS(=O)(=O)c1ccc2c(c1)C(n1ccccc1=O)=CC(C)(C)O2`: the EC50 in test [1] is 138 nM; in test [3], 17.8 nM. The Emax in test [2] is 85.8%; in test [4], 83%. For the same molecule, the negative-log KD (pKD) came to 7.26 in test [7] and 7.18 in test [6]. Further, the “Delta pEC50” value in test [5] stood at 0.89.
`CC1(C)C=C(n2ccccc2=O)c2cc(S(=O)(=O)NC(=O)NC3CCCCC3)ccc2O1` came in with a pKD in test [6] of 5.25.
As for `CN(c1ccccc1)S(=O)(=O)c1ccc2c(c1)C(n1ccccc1=O)=CC(C)(C)O2`, the concentration for a half-maximal effect (EC50) in test [1] was 9.77 nM; in test [3], 1.74 nM. In addition, the Emax in test [2] was 64.2%; in test [4] it was 86.5%. The figures for the pKD in test [7] and in test [6] were 7.87 and 7.69, respectively. The “Delta pEC50” value in test [5] amounted to 0.75.
Regarding `COc1ccc(NS(=O)(=O)c2ccc3c(c2)C(n2ccccc2=O)=CC(C)(C)O3)cc1`, the EC50 was 490 nM in test [1] and 117 nM in test [3]. Moreover, the values for the Emax in test [2] and in test [4] were 77.9% and 84.2%, respectively. Further, the pKD in test [7] came out at 6.61; in test [6], 6.27. Besides, the “Delta pEC50” value in test [5] amounted to 0.62.
Regarding `CC1(C)C=C(n2ccccc2=O)c2cc(S(=O)(=O)Nc3ccccc3Br)ccc2O1`, the pKD in test [7] was found to be 7.64; in test [6], 6.86.
For the molecule `CC1(C)C=C(n2ccccc2=O)c2cc(S(=O)(=O)F)ccc2O1`, the values for the EC50 in test [1] and in test [3] were 93.3 nM and 4.79 nM, respectively. In addition, the Emax was found to be 84.4% in test [2] and 90.5% in test [4]. For the same molecule, the pKD was 8.01 in test [7] and 7.83 in test [6]. In addition, the “Delta pEC50” value in test [5] turned out to be 1.3.
For `CCN(CC)S(=O)(=O)c1ccc2c(c1)C(n1ccccc1=O)=CC(C)(C)O2`, the pKD in test [7] turned out to be 6.94; in test [6] it was 6.45.
On to `CC1(C)C=C(n2ccccc2=O)c2cc(C#N)ccc2O1` [BIMAKALIM], for which the figures for the EC50 in test [1] and in test [3] were 158 nM and 16.2 nM, respectively. For the same molecule, the Emax turned out to be 92.3% in test [2] and 84.2% in test [4]. Besides, the negative logarithm of the KD (pKD) in test [7] turned out to be 7.98; in test [6], 7.25. For the same molecule, the “Delta pEC50” value in test [5] amounted to 0.99.
As to `CC1(C)C=C(n2ccccc2=O)c2cc(S(=O)(=O)NCCO)ccc2O1`, the EC50 in test [1] was 1000 nM; in test [3], 110 nM. Moreover, the results for the Emax in test [2] and in test [4] were 95.5% and 87.9%, respectively. The pKD was 6.34 in test [7] and 6.16 in test [6]. Further, in test [5], the “Delta pEC50” value was determined as 0.96.
For the molecule `CC1(C)C=C(n2ccccc2=O)c2cc(S(=O)(=O)N3CCOCC3)ccc2O1`, the EC50 was 603 nM in test [1] and 85.1 nM in test [3]. The results for the Emax in test [2] and in test [4] were 75.5% and 85.1%, respectively. Also, the figures for the pKD in test [7] and in test [6] were 6.73 and 6.44, respectively. In addition, in test [5], the “Delta pEC50” value is 0.85.
For the molecule `[2H]c1c([2H])c([2H])c(NS(=O)(=O)c2ccc3c(c2)C(n2ccccc2=O)=CC(C)(C)O3)c([2H])c1[2H]`, the EC50 in test [1] is 13.2 nM; in test [3], 2 nM. In addition, the Emax in test [2] amounted to 82.5%; in test [4], 88%. Also, the “Delta pEC50” value in test [5] amounted to 0.82.
On to `CC1(C)C=C(n2ccccc2=O)c2cc(S(=O)(=O)Nc3ccc(C#N)cc3)ccc2O1`, for which the concentration for a half-maximal effect (EC50) in test [1] was 1380 nM; in test [3], 263 nM. Further, the Emax came out at 84% in test [2] and 90.8% in test [4]. Also, the figures for the negative-log KD (pKD) in test [7] and in test [6] were 6.12 and 5.5, respectively. In test [5], the “Delta pEC50” value is listed as 0.72.
As to `CC1(C)C=C(n2ccccc2=O)c2cc(S(=O)(=O)Nc3ccccc3)ccc2O1`, the Emax in test [2] amounted to 63.6%; in test [4], 84.5%. Besides, the pKD in test [7] was 8.05; in test [7] (tested as the 2H-labelled form) it was 8.13; in test [6], 7.83; in test [6] (tested as the 2H-labelled form), 7.73. The EC50 in test [3] is 3.09 nM. Also, the “Delta pEC50” value in test [5] was determined as 0.66.
Take `CC1(C)C=C(n2ccccc2=O)c2cc(S(=O)(=O)N=[N+]=[N-])ccc2O1`: the EC50 is 204 nM in test [1] and 16.2 nM in test [3]. In addition, the figures for the Emax in test [2] and in test [4] were 88.3% and 77.2%, respectively. Further, the “Delta pEC50” value in test [5] turned out to be 1.1. For the same molecule, the pKD in test [6] worked out at 7.83.
For the molecule `CC1(C)Oc2ccc(S(=O)(=O)c3ccccc3)cc2[C@@H](N2CCCC2=O)[C@@H]1O` [RILMAKALIM], the EC50 in test [1] is 26.9 nM; in test [3] it was 2.4 nM. The Emax in test [2] was 81.2%; in test [4] it was 78.5%. The pKD is 8.15 in test [7] and 7.57 in test [6]. Further, the “Delta pEC50” value in test [5] is 1.05.
For `CC1(C)C=C(n2ccccc2=O)c2cc(S(=O)(=O)NCc3ccccc3)ccc2O1`, the EC50 is 1320 nM in test [1] and 525 nM in test [3]. For the same molecule, the Emax turned out to be 71.1% in test [2] and 77.5% in test [4]. For the same molecule, the results for the pKD in test [7] and in test [6] were 6 and 5.28, respectively. Moreover, the “Delta pEC50” value in test [5] worked out at 0.4.
With `CC1(C)C=C(n2ccccc2=O)c2cc(S(=O)(=O)c3ccccc3)ccc2O1`, the values for the EC50 in test [1] and in test [3] were 182 nM and 17.4 nM, respectively. For the same molecule, the maximum response (Emax) in test [2] stood at 79.3%; in test [4], 88.1%. The pKD came to 7.19 in test [7] and 6.86 in test [6]. The “Delta pEC50” value in test [5] worked out at 1.02.
`CCNS(=O)(=O)c1ccc2c(c1)C(n1ccccc1=O)=CC(C)(C)O2`: the Emax in test [2] was found to be 72.4%; in test [4] it was 87%. The values for the pKD in test [7] and in test [6] were 7 and 6.7, respectively. The EC50 in test [3] was 56.2 nM. For the same molecule, the “Delta pEC50” value in test [5] turned out to be 0.88.
In the case of `CC1(C)C=C(n2ccccc2=O)c2cc(S(=O)(=O)Nc3ccccc3F)ccc2O1`, the pKD in test [7] amounted to 7.96; in test [6], 7.63.
In the case of `CN(C)S(=O)(=O)c1ccc2c(c1)C(n1ccccc1=O)=CC(C)(C)O2`, the EC50 in test [1] was 95.5 nM; in test [3], 16.2 nM. The maximum response (Emax) in test [2] is 78.3%; in test [4], 74.1%. Further, the results for the pKD in test [7] and in test [6] were 7.2 and 6.91, respectively. Also, the “Delta pEC50” value in test [5] is recorded as 0.77.
For `CC1(C)C=C(n2ccccc2=O)c2cc(S(=O)(=O)Nc3ccc(Br)cc3)ccc2O1`, the negative-log KD (pKD) in test [7] turned out to be 6.65; in test [6], 5.77.

As a reminder, the EC50 is the concentration giving half of the maximal effect. By Emax is commonly meant the greatest response seen or fitted, relative to the assay's reference. Broadly, the pKD is the KD on a negative log10 scale, so that one unit is a factor of ten. A higher pKD goes with a small KD.
